Experimental data from PubChem BioAssay.
Active and inactive are the calls of the source.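 How the source made its calls, unless noted: active means inhibition above 20% together with a positive visual image hit; inconclusive means visual image hit but inhibition not above 20%; inactive means no visual image hit.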

Experiments:
[1] = inhibitors of TNFa-induced NFkB p65 translocation, primary screen, imaging, HUVEC, MLSMR starter and 10KST1 sets (AID 438); conditions: HUVEC TNFa-induced p65 nuclear translocation; cell count: measured here: nuclei count (cytotoxicity indicator), at 2.08 µM; inhibition: at 2 µM, stronger effect = higher value, 0% TNFa-plus-vehicle, 100% no-TNFa wells;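 further: compound added about 3h40 before a 20 min TNFalpha stimulation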;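 on inhibition: signal is the nuclear over cytoplasmic p65 intensity ratio per well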
[2] = endothelial E-selectin expression blockers – imaging, HUVEC, immunofluorescence, MLSMR starter and 10KST1 sets, primary screen (AID 487;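 active means visually confirmed hit in the image check and inhibition above 20%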;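 on inhibition: signal is fraction of cell area covered by stained E-selectin grains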;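 on nuclei count: 100% = median nuclei count of all wells on the same plate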); conditions: HUVEC TNFalpha-induced E-selectin immunofluorescence imaging, at 2 µM; inhibition: stronger effect = higher value; nuclei count: measured here: cell number, toxicity
[3] = Primary imaging screen for DUSP6 inhibitors that restore phospho-Erk in transfected HeLa cells, chemical complementation (AID 609;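 active means compounds giving at least 50% inhibition in the cell-based MKP-3 phosphatase rescue imaging test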;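 on inhibition: phospho-Erk level distribution per well compared with pooled transfected vehicle control wells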); conditions: HeLa MKP-3 transfected, phospho-Erk imaging KS statistic, at 10 µM, cells stimulated with TPA for 15 min
[4] = biological target: Dual specificity protein phosphatase 6 (Homo sapiens) (UniProt Q16828); test: as above; conditions: HeLa MKP-3 transfected, phospho-Erk imaging KS statistic; at 10 µM; stronger effect = higher value; cells stimulated with TPA for 15 min
Dual specificity protein phosphatase 6 (Homo sapiens), sequence (Q16828 whole entry, looked up): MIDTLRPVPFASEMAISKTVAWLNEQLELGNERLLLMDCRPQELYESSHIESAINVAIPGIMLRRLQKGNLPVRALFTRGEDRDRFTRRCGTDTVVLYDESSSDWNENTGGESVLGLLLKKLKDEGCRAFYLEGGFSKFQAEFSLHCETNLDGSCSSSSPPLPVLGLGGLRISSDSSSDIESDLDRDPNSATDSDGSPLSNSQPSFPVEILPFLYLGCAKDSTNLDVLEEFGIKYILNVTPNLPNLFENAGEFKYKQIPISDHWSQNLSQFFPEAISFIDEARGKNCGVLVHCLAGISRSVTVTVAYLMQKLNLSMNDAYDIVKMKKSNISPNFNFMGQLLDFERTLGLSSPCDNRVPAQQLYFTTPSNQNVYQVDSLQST

[5] = biological target: Voltage-gated potassium channel subunit beta-2 (Rattus norvegicus) (UniProt P62483); test: inhibitors of rat Kvbeta2 reductase activity – biochemical, NADPH fluorescence, primary screen (AID 622;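 active means fluorescence slope higher than the sample average by over 3 SD, cut at about -0.22 in these data, passing the limit was not always enough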;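 further: slope of raw intensity against log time taken from 70 to 1610 s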); conditions: recombinant KvBeta, 4-cyanobenzaldehyde reduction, at 10 µM, stronger effect = higher value
Voltage-gated potassium channel subunit beta-2 (Rattus norvegicus), sequence (P62483 whole entry, looked up): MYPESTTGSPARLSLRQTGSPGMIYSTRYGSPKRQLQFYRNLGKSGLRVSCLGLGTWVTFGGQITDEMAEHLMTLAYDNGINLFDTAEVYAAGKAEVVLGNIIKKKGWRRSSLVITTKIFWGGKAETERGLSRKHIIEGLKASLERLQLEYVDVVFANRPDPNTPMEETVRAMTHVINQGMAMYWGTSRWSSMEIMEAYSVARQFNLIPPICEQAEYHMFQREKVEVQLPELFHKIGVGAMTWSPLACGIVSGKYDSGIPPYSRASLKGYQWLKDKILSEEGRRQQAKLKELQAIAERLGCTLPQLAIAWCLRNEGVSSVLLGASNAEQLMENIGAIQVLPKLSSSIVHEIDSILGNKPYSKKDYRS

[6] = biological target: Voltage-gated potassium channel subunit beta-2 (Rattus norvegicus) (UniProt P62483); test: enhancers of rat Kvbeta2 NADPH turnover – biochemical, NADPH fluorescence, primary screen (AID 623;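 active means NADPH fluorescence slope more negative than the mean of all samples by about 3 SD, 99.7% confidence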;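 further: fluorescence intensity change per second fitted from 20 to 320 s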); conditions: Recombinant KvBeta, NADPH fluorescence decrease slope, 10 min; at 10 µM; stronger effect = lower value
[7] = biological target: Alpha-2C adrenergic receptor (Homo sapiens) (UniProt P18825); test: compounds altering alpha2C-coupled GIRK flux – cell-based, HEK293 alpha2C/GIRK1/2, thallium flux, primary screen (AID 624;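 active means fluorescence slope after compound addition differing from the mean of all screened samples at 99.7% confidence, in either direction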;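 further: slope of fluorescence ratio to pre-addition baseline per second over 15 to 24 s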); conditions: thallium flux BTC fluorescence, at 10 µM, actives lie on both sides
Alpha-2C adrenergic receptor (Homo sapiens), sequence (P18825 whole entry, looked up): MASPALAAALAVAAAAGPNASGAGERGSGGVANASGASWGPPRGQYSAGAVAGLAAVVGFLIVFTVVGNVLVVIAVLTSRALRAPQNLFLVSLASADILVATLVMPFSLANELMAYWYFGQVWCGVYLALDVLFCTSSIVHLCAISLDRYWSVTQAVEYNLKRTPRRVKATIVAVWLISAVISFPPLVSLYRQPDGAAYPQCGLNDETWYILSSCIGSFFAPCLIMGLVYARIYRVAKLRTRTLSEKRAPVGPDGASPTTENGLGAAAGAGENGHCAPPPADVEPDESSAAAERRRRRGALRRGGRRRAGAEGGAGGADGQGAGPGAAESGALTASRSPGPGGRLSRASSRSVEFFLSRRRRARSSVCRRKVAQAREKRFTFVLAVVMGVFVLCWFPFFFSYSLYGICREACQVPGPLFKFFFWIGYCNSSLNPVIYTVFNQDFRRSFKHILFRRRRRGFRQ

[8] = inhibitors of larval lipid processing in zebrafish, primary screen, whole organism, PED6 fluorescence, gall bladder and intestine (AID 686;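 active means a full or partial loss of lipid-probe fluorescence in the fish gall bladder, intestine or both, judged by eye; inactive means no fluorescence loss, or compound toxic to the fish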;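 further: larvae 5 to 7 days old with five fish per well; signal comes from phospholipase A2 cleavage of quenched PED6 carried via bile; overnight exposure to compound and PED6 before scoring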); conditions: Zebrafish larvae PED6 lipid processing, fluorescence scoring; screened at 20 µM (by protocol)
Procedure, shortened: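 Doses: 20 µM single dose. Test system: live zebrafish larvae aged 5-7 days, whole organism. Quantity: five larvae per well. Measured by: By-eye fluorescence microscopy. Reagent: ingested quenched lipid PED6 at 100 nM. Read-out: visual per-well fluorescence inhibition score. Times: overnight exposure of larvae to compound plus PED6.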

[9] = loss of swimming-algae plug formation – whole organism, Chlamydomonas reinhardtii, WT vs cilia-less mutant, absorbance, 96-well, primary screen (AID 463189;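 active means inhibition at or above 50% relative to wild type and mutant plate controls; inactive means inhibition below 50%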;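 further: 0% = wild type cc124 cells in DMSO and 100% = ciliumless bld1 mutant cells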); conditions: Chlamydomonas reinhardtii gravitaxis, OD600 absorbance, 2 days; at 10 µM; stronger effect = higher value
[10] = measured here: cell density z-score
[11] = measured here: nuclear c-Myc green intensity z-score
[12] = measured here: nuclear pErk red intensity z-score, stronger effect = higher value

Row | Compound | cell count [1] | inhibition [1] | inhibition [2] | nuclei count [2] | z-score [3, 10] | z-score [3, 11] | z-score [3, 12] | inhibition [4] | fluorescence slope [5] | NADPH fluorescence slope [6] | slope [7] | outcome [8] | inhibition [9]
1 | COc1ccc(-c2cc(=O)[nH]c(=O)[nH]2)cc1 | 636 | -16% (inactive) | -269% (inactive) | 186% | -0.456 | 0.584 | 0.91 | 3.66% (inactive) | -0.466 (inactive) | -0.000273 (inactive) | 0.00552 (inactive) | inactive | -6.46% (inactive)
2 | O=C(C1=C(O)C(=O)N(CCCN2CCOCC2)C1c1ccccn1)c1cccs1 (stereo not drawn) | 506 | -11.2% (inactive) | -117% (inactive) | 136% | -1.2 | -0.158 | 2.08 | -3.5% (inactive) | -0.495 (inactive) | -5.5e-05 (inactive) | 0.00674 (inactive) | inactive | -6.32% (inactive)
3 | CCOC(=O)c1[nH]c2cc3c(cc2c1NC(=O)CN1CCCCC1C)OCO3 (stereo not drawn) | 588 | -1.8% (inactive) | 46.2% (inactive) | 167% | 0.894 | -1.11 | -0.403 | -10.5% (inactive) | -0.229 (inactive) | -2e-05 (inactive) | 0.00474 (inactive) | inactive | -2.82% (inactive)
4 | Clc1ccccc1CSc1nnc(-c2ccco2)c(-c2ccco2)n1 | 554 | -6.9% (inactive) | -21.1% (inactive) | 157% | -1.8 | 0.808 | 0.169 | -10.5% (inactive) | -0.407 (inactive) | -1.8e-05 (inactive) | 0.00446 (inactive) | inactive | 19.9% (inactive)
5 | Cc1nc(NS(=O)(=O)c2ccccc2)sc1NC(=O)OCCN(C)C | 362 | -18.9% (inactive) | -107% (inactive) | 130% | 1.66 | -0.339 | -0.337 | 24.3% (inactive) | -0.331 (inactive) | 2.1e-06 (inactive) | 0.00439 (inactive) | inactive | 34.8% (inactive)
6 | COc1ccccc1C1/C(=C(/O)c2ccc(C)cc2)C(=O)C(=O)N1Cc1ccco1 (stereo not drawn) | 550 | 9.2% (inactive) | 6.3% (inactive) | 101% | 0.623 | 0.192 | -1.11 | -11.5% (inactive) | -0.552 (inactive) | -6.1e-05 (inactive) | 0.00643 (inactive) | inactive | -13.2% (inactive)
7 | COc1ccc(C(=O)CSC2=C(C#N)C3(CCCCC3)C(C#N)=C(N)N2)cc1 | 705 | -13.2% (inactive) | -25.4% (inactive) | 192% | -0.688 | 1.18 | 0.232 | 2.71% (inactive) | -0.393 (inactive) | -3.2e-05 (inactive) | 0.00422 (inactive) | inactive | -3.04% (inactive)
8 | c1ccc(OCc2nn3c(-c4cccnc4)nnc3s2)cc1 | 598 | -6.1% (inactive) | -87.1% (inactive) | 146% | 0.586 | -1.52 | -0.25 | -16.8% (inactive) | -0.423 (inactive) | -5.5e-05 (inactive) | 0.0063 (inactive) | inactive | 22.5% (inactive)
9 | Cc1nc(-c2c(-c3ccc(O)cc3O)noc2C(F)(F)F)cs1 | 518 | -18.3% (inactive) | -135% (inactive) | 163% | 0.818 | -0.387 | 0.0899 | 20.2% (inactive) | -0.468 (inactive) | -0.000226 (inactive) | 0.00467 (inactive) | inactive | 20.1% (inactive)
10 | Cc1cc(C(F)(F)F)nn1CC(=O)NCC1CCCO1 (stereo not drawn) | 516 | -3.1% (inactive) | -24% (inactive) | 137% | -0.885 | 0.653 | 1.12 | -3.98% (inactive) | -0.484 (inactive) | -0.000135 (inactive) | 0.00552 (inactive) | inactive | 12.4% (inactive)
11 | Cc1occc(=O)c1OC(=O)Nc1ccccc1 | 477 | -8.6% (inactive) | -106% (inactive) | 154% | -0.12 | 2.47 | -1.69 | 14% (inactive) | -0.524 (inactive) | -2.3e-05 (inactive) | 0.00424 (inactive) | inactive | -3.66% (inactive)
12 | COc1ccc2c(c1)nc(N)n2Cc1ccccc1 | 570 | -4.4% (inactive) | 15% (inactive) | 168% | 2.35 | -1.31 | 1.13 | 15.8% (inactive) | -0.388 (inactive) | -2.5e-05 (inactive) | 0.004 (inactive) | inactive | 12.8% (inactive)
13 | CN(C)CCNc1nc(-c2ccco2)c2c(c1C#N)CC(C)(C)OC2 | 621 | -14.2% (inactive) | -15.8% (inactive) | 164% | -0.37 | -0.517 | 0.864 | 1.48% (inactive) | -0.34 (inactive) | -5.5e-05 (inactive) | 0.00509 (inactive) | inactive | 17.6% (inactive)
14 | CCOC(=O)Cn1c(SC)nc2sc3c(c2c1=O)CC(C)(C)OC3 | 655 | -7.4% (inactive) | 1.5% (inactive) | 179% | 1.23 | -1.44 | -0.342 | -0.159% (inactive) | -0.459 (inactive) | -0.000276 (inactive) | 0.00508 (inactive) | inactive | -3.53% (inactive)
15 | CCCOc1ccc(/C(O)=C2/C(=O)C(=O)N(CCN(C)C)C2c2ccncc2)cc1 (stereo not drawn) | 434 | -4.1% (inactive) | -139% (inactive) | 154% | 1.88 | 0.199 | -1.31 | -4.7% (inactive) | -0.418 (inactive) | -6.3e-05 (inactive) | 0.00564 (inactive) | inactive | 8.14% (inactive)
16 | Cc1cc2c(c(=O)n1Cc1cccnc1)C(c1ccccc1)C(C#N)=C(N)O2 (stereo not drawn) | 550 | -28.8% (inactive) | -50% (inactive) | 160% | -0.164 | -2.06 | -1.42 | -6.06% (inactive) | -0.537 (inactive) | -2.7e-05 (inactive) | 0.00757 (inactive) | inactive | 22.9% (inactive)
17 | Cc1ccc2[nH]c3c(c2c1)CN(C(=O)CN1CCCc2ccccc21)CC3 | 557 | -8.1% (inactive) | -104% (inactive) | 142% | -0.606 | -1.61 | -0.633 | 2.92% (inactive) | -0.439 (inactive) | -7.1e-05 (inactive) | 0.00496 (inactive) | active; weak signal in gallbladder and intestine | 15.5% (inactive)
18 | Cc1cc(=O)oc(C)c1C(=O)NCCN1CCOCC1 | 476 | -0.5% (inactive) | -10.6% (inactive) | 92.4% | -0.82 | 0.575 | 1.34 | -1.75% (inactive) | -0.491 (inactive) | -1.8e-05 (inactive) | 0.00592 (inactive) | inactive | 21.9% (inactive)
19 | COC(=O)c1ccc(-c2sc3nc(N4CCOCC4)c4c(c3c2N)CC(C)(C)OC4)o1 | 595 | -19.5% (inactive) | -62.4% (inactive) | 153% | -1.25 | 1.71 | 2.19 | -0.624% (inactive) | -0.16 (inactive) | -2.4e-05 (inactive) | 0.00678 (inactive) | inactive | -4.84% (inactive)
20 | CC(=O)Nc1cccc(NC(=O)CSc2nc(C)c(C)c(C)c2C#N)c1 | 546 | -8.2% (inactive) | 28% (inactive) | 174% | 0.636 | 0.622 | -1.1 | -4.27% (inactive) | -0.4 (inactive) | -9.2e-06 (inactive) | 0.0055 (inactive) | inactive | -2.25% (inactive)
21 | CCN1CCN(c2nc3c(C)cccn3c(=O)c2/C=C(\C#N)S(=O)(=O)c2ccc(C)cc2)CC1 | 519 | -0.8% (inactive) | -173% (inactive) | 118% | 0.354 | -1.44 | 0.701 | 1.6e-07% (inactive) | -0.51 (inactive) | -6.4e-05 (inactive) | 0.00274 (inactive) | inactive | 14.6% (inactive)
22 | Cc1ccc2[nH]c3c(N4CCN(Cc5ccccc5)CC4)ncnc3c2c1 | 328 | -7.3% (inactive) | -11.9% (inactive) | 148% | 0.594 | 0.553 | -0.309 | 10.5% (inactive) | -0.403 (inactive) | -0.000135 (inactive) | 0.00442 (inactive) | inactive; toxic | 38.4% (inactive)
23 | O=C1c2ccccc2C(=O)N1CCN1CCc2ccccc21 | 404 | -3.1% (inactive) | -131% (inactive) | 166% | 0.756 | -0.637 | -0.565 | 13.2% (inactive) | -0.394 (inactive) | -5.6e-05 (inactive) | 0.00539 (inactive) | inactive | -3.59% (inactive)
24 | O=C(c1ccco1)N1CCN(c2ncnc3c2[nH]c2ccccc23)CC1 | 462 | 0.3% (inactive) | -18.4% (inactive) | 138% | 1.15 | 0.243 | 0.509 | 0.671% (inactive) | -0.359 (inactive) | -1.6e-05 (inactive) | 0.00516 (inactive) | inactive | -4.22% (inactive)
25 | CCOC(=O)C1=C(c2ccccc2)NC(SCC(=O)Nc2ccccc2C)=C(C#N)C1c1ccco1 (stereo not drawn) | 433 | -4.2% (inactive) | -136% (inactive) | 166% | -0.18 | -0.317 | -0.0556 | -0.159% (inactive) | -0.408 (inactive) | -6.1e-05 (inactive) | 0.0072 (inactive) | inactive | 0.63% (inactive)
26 | COc1ccccc1C1/C(=C(/O)c2cnn(-c3ccccc3)c2C)C(=O)C(=O)N1CCN(C)C (stereo not drawn) | 498 | -0.5% (inactive) | -189% (inactive) | 132% | 0.414 | -0.415 | -0.719 | 10.5% (inactive) | -0.558 (inactive) | -7e-05 (inactive) | 0.00448 (inactive) | inactive; toxic | -1.15% (inactive)
